Source: ChEMBL document CHEMBL4732051, “The discovery of potent small molecule activators of human STING” (Eur J Med Chem, 2021)
The source made the active and inactive calls. The calls are words filed in the database; no cut-off is given here.

Key:
[1] = molecular target: T1, Stimulator of interferon genes protein (Homo sapiens, UniProt Q86WV6); test: Activation of wild-type human STING expressed in HEK293T cells assessed as IRF3 reporter activation measured after 20 hrs by luciferase reporter gene assay; format: cell-based
[2] = system: Stimulator of interferon genes protein (Homo sapiens), Q86WV6 [G230A,R293Q]; test: Induction of STING AQ mutant (unknown origin) expressed in HEK293T cells assessed as increase in luciferase coupled ISG54-ISRE activity incubated for 18 hrs luciferase reporter gene assay; format: cell-based; conditions: filed as activator
[3] = molecular target: T2, Stimulator of interferon genes protein (Mus musculus) (UniProt Q3TBT3); test: Activation of mouse STING
T2 sequence (whole entry): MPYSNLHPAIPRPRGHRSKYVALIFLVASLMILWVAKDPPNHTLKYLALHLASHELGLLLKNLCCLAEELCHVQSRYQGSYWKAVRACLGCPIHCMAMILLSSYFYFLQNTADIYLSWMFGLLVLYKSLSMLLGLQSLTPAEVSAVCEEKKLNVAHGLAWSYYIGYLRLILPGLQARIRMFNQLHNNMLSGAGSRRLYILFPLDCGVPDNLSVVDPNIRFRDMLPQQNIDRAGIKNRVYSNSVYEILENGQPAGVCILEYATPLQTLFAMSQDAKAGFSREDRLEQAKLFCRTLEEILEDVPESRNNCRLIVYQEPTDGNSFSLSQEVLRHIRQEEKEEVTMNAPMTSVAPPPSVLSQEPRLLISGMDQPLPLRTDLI

[4] = molecular target: Stimulator of interferon genes protein (Macaca fascicularis) (UniProt A0A2K5TV20); test: Activation of cynomolgus monkey STING; conditions: filed as activator
HEK293T [5] = test: Activation of human STING R232H mutant expressed in HEK293T cells assessed as phosphorylation of IFR3 at (Ser396) upto 10 uM incubated for 2 hrs and measured by Western blot analysis; format: cell-based; conditions: filed as activator, dose microM <=10, time 2.0 hrs
How it was run: (§1)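 HEK293T clones stably carrying each human STING variant, picked by blasticidin selection and limiting dilution. 5 x 10^5 cells were exposed to compound at 10μM for 2 h, lysed in RIPA with phosphatase and protease inhibitors, and 10 μg protein run on 10% SDS-PAGE. Immunoblots probed for pSTING (Ser366), pIRF3 (Ser396), total STING, IRF3 and actin, detected by ECL.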

HEK293T [6] = test: Activation of human STING H232 mutant expressed in HEK293T cells assessed as phosphorylation at (Ser366) at 10 uM incubated for 2 hrs and measured by Western blot analysis; format: cell-based; conditions: filed as activator; how it was run: as §1
HEK293T [7] = test: Activation of human STING H232 mutant expressed in HEK293T cells assessed as phosphorylation of IRF-3 at (Ser396) at 10 uM incubated for 2 hrs and measured by Western blot analysis; format: cell-based; conditions: filed as activator; how it was run: as §1
[8] = system: Stimulator of interferon genes protein (Homo sapiens), Q86WV6 [UNDEFINED MUTATION]; test: Activation of human STING R232 in human MDA-MB-468 cells assessed as phosphorylation at (Ser366) at 10 uM incubated for 2 hrs and measured by Western blot analysis; format: cell-based; conditions: filed as activator
How it was run: (§2)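 Tumor cell lines or human primary cells carrying endogenous STING variants; STING KO cells as control. 10µM for 2 h, then lysed in RIPA with phosphatase and protease inhibitors. 10 μg protein on 10% SDS-PAGE, blotted for pSTING (Ser366), pIRF3 (Ser396), STING, IRF3 and actin, ECL detection.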

[9] = molecular target: T1, Stimulator of interferon genes protein; test: Activation of human STING expressed in human PBMC cells assessed as phosphorylation at (ser366) at 10 uM incubated for 2 hrs and measured by Western blot analysis; format: cell-based; conditions: filed as activator; how it was run: as §2
[10] = molecular target: T1, Stimulator of interferon genes protein; test: Activation of human STING in human PBMC cells assessed as induction of IFNbeta expression at 10 uM incubated upto 24 hrs and measured by qt-PCR analysis; format: cell-based; conditions: filed as activator, time hrs <=24
How it was run: (§3)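 2 x 10^5 freshly isolated human PBMC from healthy donors, separated on Histopaque, given a single compound concentration. Harvested early (6 hr) or late (20h). Cytokine mRNA read by qRT-PCR as relative normalized expression (fold) against vehicle-treated cells.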

[11] = molecular target: T1, Stimulator of interferon genes protein; test: Activation of human STING in human PBMC cells assessed as induction of TNFalpha expression at 10 uM measured by qt-PCR analysis; format: cell-based; conditions: filed as activator; how it was run: as §3
[12] = system: Stimulator of interferon genes protein (Homo sapiens), Q86WV6 [UNDEFINED MUTATION]; test: Activation of human STING R232 in human dendritic cells assessed as induction of CD83 measured by qt-PCR analysis; format: cell-based; conditions: Dendritic cell, filed as activator
How it was run: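 PBMC isolated on Histopaque 1077, ACK-lysed, monocytes purified by MACS. Monocytes at 1 x 10^6 cells/ml in RPMI/10% FBS with 100ng/ml GMCSF and 50ng/ml IL4, 37 °C, 5% CO2, for 24–36 h. Compound added (1% DMSO final) for 6 h. CD86 and CD83 read by qPCR as fold of vehicle-treated cells.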

[13] = Stability in human plasma at 37 degC by LC-MS/MS analysis; format: ADME, cell-free
How it was run: (§4)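 Compound at 10 μM was incubated in mouse or human plasma at 37°C and its stability assessed.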

[14] = Stability in mouse plasma at 37 degC by LC-MS/MS analysis; format: ADME, cell-free; how it was run: as §4
Cytochrome P450 3A4 = Cytochrome P450 3A4 (Homo sapiens, UniProt P08684); test: Inhibition of CYP3A4 (unknown origin); format: ADME
B16-F10 = test: Cytotoxicity against mouse B16 F10 cells at 5 to 10 uM; format: cell-based; conditions: b16-f10, 10 µM, dose 5-10 µM
hERG (KCNH2) = hERG (KCNH2) (Homo sapiens, UniProt Q12809); test: Inhibition of human ERG at 10 uM
[15] = Cmax in BALB/c mouse at 5 mg/kg, iv measured up to 24 hrs by LC-MS/MS analysis; format: ADME, organism-based; set-up: route intravenous, dose 5 mg/kg, time <=24; conditions: in vivo
How it was run: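 Overnight-fasted mice, n=3 per group, single dose by lateral tail vein (iv) or oral gavage (po). Retro-orbital blood under isoflurane at 2 min–24 h (iv) or 5 min–24 h (po). Plasma spun at 1500 x g, 15 min, 4 °C, stored -80 °C, then analysed by LCMS.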

[16] = Oral bioavailability in BALB/c mouse at 10 mg/kg measured up to 24 hrs by LC-MS/MS analysis; format: ADME, organism-based; conditions: in vivo
How it was run: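 Overnight-fasted mice, randomized, n=3 per group, each given a single dose by lateral tail vein (iv) or oral gavage. Blood (50 μl per point, under isoflurane) was taken from the retro-orbital plexus. Sampling was at 2 min–24 h after iv and 5 min–24 h after oral dosing. Plasma was separated at 1500 x g for 15 min at 4 °C, stored at -80 °C, and analysed by LCMS.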

Cytochrome P450 2D6 = Cytochrome P450 2D6 (Homo sapiens, UniProt P10635); test: Inhibition of CYP2D6 (unknown origin); format: ADME
Cytochrome P450 2C9 = Cytochrome P450 2C9 (Homo sapiens, UniProt P11712); test: Inhibition of CYP2C9 (unknown origin); format: ADME
CCRF-SB = test: Activation of human wild type STING R232 expressed in CCRF-SB cells assessed as phosphorylation at (Ser396) at 10 uM incubated for 2 hrs and measured by Western blot analysis; conditions: filed as activator

T1 sequence (Q86WV6 whole entry): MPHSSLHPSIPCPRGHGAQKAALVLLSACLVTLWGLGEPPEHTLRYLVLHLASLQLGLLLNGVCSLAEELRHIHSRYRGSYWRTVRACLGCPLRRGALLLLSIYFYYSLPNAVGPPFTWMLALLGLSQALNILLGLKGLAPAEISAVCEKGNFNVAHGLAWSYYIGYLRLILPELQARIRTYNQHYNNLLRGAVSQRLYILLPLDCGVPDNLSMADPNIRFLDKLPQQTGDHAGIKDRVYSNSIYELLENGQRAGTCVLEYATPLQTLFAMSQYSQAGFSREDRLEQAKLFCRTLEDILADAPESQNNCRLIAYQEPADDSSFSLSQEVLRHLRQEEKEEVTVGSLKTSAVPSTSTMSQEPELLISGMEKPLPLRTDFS
Sequence of Stimulator of interferon genes protein (Homo sapiens), Q86WV6 [UNDEFINED MUTATION] (Q86WV6 whole entry, looked up, change not shown): as the sequence (Q86WV6 whole entry) above
Sequence of hERG (KCNH2) (Q12809 whole entry): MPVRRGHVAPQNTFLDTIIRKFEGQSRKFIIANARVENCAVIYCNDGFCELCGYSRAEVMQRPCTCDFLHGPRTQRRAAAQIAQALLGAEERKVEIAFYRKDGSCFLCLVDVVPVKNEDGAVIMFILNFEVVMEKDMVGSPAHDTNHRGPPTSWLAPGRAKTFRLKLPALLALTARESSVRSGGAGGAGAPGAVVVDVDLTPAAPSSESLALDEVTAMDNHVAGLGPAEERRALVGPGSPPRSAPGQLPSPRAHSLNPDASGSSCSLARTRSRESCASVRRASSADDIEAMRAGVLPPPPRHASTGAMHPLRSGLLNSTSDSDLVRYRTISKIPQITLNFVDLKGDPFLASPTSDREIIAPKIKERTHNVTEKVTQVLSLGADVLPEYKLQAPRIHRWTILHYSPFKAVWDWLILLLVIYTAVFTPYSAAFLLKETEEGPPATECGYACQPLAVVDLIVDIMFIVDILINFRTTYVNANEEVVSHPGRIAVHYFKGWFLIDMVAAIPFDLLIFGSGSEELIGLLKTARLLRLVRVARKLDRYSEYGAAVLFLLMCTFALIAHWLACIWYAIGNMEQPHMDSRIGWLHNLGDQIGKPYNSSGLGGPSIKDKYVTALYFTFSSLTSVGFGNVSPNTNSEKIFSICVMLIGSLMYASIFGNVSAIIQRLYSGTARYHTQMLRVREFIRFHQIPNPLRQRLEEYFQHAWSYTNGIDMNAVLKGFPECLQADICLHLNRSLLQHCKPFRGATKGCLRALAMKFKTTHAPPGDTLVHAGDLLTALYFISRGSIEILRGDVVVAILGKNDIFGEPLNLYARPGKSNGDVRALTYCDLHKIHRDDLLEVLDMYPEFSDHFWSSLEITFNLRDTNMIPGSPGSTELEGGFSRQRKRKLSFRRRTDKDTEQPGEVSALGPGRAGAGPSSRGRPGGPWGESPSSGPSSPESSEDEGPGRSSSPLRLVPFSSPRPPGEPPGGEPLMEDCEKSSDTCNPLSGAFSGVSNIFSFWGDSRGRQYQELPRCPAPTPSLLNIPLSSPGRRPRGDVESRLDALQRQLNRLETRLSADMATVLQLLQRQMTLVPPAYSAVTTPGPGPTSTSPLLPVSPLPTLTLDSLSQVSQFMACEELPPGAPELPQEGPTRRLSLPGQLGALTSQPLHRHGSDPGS
Sequence of Cytochrome P450 3A4 (P08684 whole entry): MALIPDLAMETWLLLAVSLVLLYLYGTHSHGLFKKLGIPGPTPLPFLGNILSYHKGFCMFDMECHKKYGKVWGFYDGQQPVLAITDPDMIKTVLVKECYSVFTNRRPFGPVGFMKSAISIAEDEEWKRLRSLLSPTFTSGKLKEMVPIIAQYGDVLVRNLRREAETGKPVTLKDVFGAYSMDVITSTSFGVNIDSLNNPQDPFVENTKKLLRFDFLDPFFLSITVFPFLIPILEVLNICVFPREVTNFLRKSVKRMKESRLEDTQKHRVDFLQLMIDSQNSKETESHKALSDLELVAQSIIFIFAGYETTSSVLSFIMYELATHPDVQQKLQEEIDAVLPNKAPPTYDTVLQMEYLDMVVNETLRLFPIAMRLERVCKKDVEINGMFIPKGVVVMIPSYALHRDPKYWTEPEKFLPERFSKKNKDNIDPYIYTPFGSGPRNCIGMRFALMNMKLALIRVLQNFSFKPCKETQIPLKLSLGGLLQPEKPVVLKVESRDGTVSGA
Sequence of Cytochrome P450 2D6 (P10635 whole entry): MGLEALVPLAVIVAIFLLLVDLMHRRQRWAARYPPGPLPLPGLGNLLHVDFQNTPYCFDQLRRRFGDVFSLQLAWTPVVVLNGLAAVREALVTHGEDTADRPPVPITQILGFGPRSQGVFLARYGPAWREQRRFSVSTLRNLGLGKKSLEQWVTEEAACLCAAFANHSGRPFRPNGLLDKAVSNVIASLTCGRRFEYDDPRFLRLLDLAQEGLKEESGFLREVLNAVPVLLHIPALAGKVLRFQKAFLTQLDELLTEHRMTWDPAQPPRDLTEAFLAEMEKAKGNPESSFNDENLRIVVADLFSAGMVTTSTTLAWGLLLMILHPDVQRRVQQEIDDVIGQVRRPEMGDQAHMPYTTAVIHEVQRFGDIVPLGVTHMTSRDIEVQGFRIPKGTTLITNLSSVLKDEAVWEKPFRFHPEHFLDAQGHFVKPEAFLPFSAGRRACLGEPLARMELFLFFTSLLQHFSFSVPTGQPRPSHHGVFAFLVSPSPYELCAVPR
Sequence of Stimulator of interferon genes protein (Homo sapiens), Q86WV6 [G230A,R293Q] (Q86WV6 whole entry G230A/R293Q): as the sequence (Q86WV6 whole entry) above, with G230A, R293Q counted along it
Sequence of Cytochrome P450 2C9 (P11712 whole entry): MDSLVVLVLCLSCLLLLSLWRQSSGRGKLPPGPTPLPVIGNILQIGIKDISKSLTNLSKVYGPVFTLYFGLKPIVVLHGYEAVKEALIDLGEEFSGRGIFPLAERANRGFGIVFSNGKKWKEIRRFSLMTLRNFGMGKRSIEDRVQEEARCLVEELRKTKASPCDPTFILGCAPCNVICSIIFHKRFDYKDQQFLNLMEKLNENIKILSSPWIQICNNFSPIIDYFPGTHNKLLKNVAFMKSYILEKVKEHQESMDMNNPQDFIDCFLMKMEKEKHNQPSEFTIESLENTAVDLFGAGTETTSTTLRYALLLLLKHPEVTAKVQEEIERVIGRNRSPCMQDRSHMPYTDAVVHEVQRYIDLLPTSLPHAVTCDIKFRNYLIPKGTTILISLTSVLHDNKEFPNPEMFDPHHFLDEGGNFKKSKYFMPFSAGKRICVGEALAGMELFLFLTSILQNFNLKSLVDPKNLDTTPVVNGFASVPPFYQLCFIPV
Sequence of Stimulator of interferon genes protein (Macaca fascicularis) (A0A2K5TV20 as listed by the source): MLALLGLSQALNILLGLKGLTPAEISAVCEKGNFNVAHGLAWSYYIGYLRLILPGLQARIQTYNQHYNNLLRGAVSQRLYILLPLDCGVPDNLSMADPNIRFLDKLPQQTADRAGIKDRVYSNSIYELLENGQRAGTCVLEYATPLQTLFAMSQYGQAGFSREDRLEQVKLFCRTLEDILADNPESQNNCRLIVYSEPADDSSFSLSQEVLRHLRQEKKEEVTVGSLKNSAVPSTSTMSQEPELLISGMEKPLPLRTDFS

EC50 [1]: 185 nM
Activity [2]: Active
Activity [3]: inactive
Activity [4]: Active
Activity [8]: Active
Activity [9]: Active
Stabilty [13]: Stable
Stabilty [14]: Stable
inhibition (INH) (Cytochrome P450 3A4): Not Active
Cmax [15]: 1870 ng/mL
bioavailability [16]: 86%
inhibition (INH) (Cytochrome P450 2D6): Not Active
inhibition (INH) (Cytochrome P450 2C9): Not Active
Structure (SMILES): CC1(C)C(=O)N(Cc2c(F)cccc2Cl)c2cc(C(=O)NCc3c(F)cc(F)cc3F)ccc21
Activity (HEK293T [5]): Dose-dependent effect
Activity (HEK293T [6]): Active
Activity (HEK293T [7]): Active
Activity [10]: Active
Activity [11]: Active
Activity [12]: Active
Activity (B16-F10): Non-Toxic
inhibition at 10 µM (hERG (KCNH2)): 20%
Activity (CCRF-SB): Active
